Screens from PubChem.
Kir21 block: inhibitors of mouse Kir2.1 inward-rectifier potassium channel; HEK293-Kir2.1, FluxOR thallium flux fluorescence; active compounds read low; AID 1672, 2009; B-score at 10 µM; Inward rectifier potassium channel 2 (Mus musculus), P35561; hit rate 0.85% among 310,000;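 active = fluorescence ratio B-score at or below minus 3 SD of library scores, with starting-brightness B-score within 2 SD, cut at about -4.2 in these data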;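 note: channel flux triggered by added potassium and thallium sulfate stimulus; B-score of peak minus minimum fluorescence over baseline after thallium stimulus; more negative B-score means stronger Kir2.1 block with less thallium influx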
KCNQ1 pot: potentiators or activators of KCNQ1 channel, primary screen, cell-based, thallium flux, high-throughput; B-score at 10 µM; Potassium voltage-gated channel subfamily KQT member 1 (Homo sapiens), P51787; AID 2648, 2010; CHO-K1 KCNQ1, thallium flux FluxOR fluorescence; active compounds read high; hit rate 0.35% among 310,000;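 active = fluorescence ratio B-score, a plate-corrected score, at least three library SD, with initial intensity B-score within 5 SD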
Target sequence (P51787 whole entry, looked up): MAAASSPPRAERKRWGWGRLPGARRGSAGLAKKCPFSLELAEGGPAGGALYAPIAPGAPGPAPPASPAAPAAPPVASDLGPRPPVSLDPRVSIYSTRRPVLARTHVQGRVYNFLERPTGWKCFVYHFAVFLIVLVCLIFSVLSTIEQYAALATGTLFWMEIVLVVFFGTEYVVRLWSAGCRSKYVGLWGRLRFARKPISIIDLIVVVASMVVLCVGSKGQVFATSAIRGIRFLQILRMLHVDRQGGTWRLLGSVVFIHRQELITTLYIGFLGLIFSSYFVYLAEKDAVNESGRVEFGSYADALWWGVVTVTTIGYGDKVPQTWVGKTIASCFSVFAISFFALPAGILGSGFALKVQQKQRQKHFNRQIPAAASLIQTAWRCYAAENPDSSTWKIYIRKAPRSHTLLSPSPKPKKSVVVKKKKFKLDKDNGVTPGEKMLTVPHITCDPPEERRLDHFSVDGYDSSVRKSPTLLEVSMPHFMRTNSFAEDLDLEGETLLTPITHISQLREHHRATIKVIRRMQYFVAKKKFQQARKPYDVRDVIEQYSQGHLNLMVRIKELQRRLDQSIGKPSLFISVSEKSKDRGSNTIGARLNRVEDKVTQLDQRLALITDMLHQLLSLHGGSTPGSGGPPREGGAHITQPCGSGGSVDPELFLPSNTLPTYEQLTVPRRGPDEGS
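Doses: Single concentration per compound, DMSO matched to controls | Test system: KCNQ1-transfected CHO-K1 cells | Timing: 90 min dye loading and 20 min compound exposure, both at room temperature | Measured by: Kinetic FluxOR thallium fluorescence, 10-s 1-Hz baseline, 110-s post-stimulus read | Medium: Assay buffer with matched DMSO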
KCNK9 block: KCNK9 potassium channel inhibitors, primary screen, HEK293 cells, thallium flux; Potassium channel subfamily K member 9 (Homo sapiens), Q9NPC2; FluxOR thallium flux fluorescence; active compounds read low; B-score at 10 µM; hit rate 1.2% among 310,000; AID 488922, 2010;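 active = ratio B-score over 3 SD below the library mean, with starting fluorescence within 5 SD of its mean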;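 note: negative B-score means less thallium flux so channel inhibition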
KCNQ1 block: inhibitors of human KCNQ1 channel, primary screen, cell-based, thallium flux, high-throughput. Potassium voltage-gated channel subfamily KQT member 1 (Homo sapiens), P51787. CHO-K1 KCNQ1, FluxOR thallium flux fluorescence; active compounds read high. B-score at 10 µM. hit rate 1.3% among 310,000;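 active = compounds whose thallium flux B-score, printed positive for inhibition, exceeds three library SD while starting fluorescence stays within three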;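 note: channel opened by potassium depolarization with thallium stimulus after 20 min compound exposure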
hERG protect: hERG rescue from dofetilide block, primary screen, cell-based, CHO-hERG, FluxOR thallium flux, dofetilide IC70 | Voltage-gated inwardly rectifying potassium channel KCNH2 (Homo sapiens), Q12809 | dofetilide IC70 present | activation (rescue from dofetilide block), less the hit threshold, % at 10 µM | hit rate 0.51% among 310,000;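 active = activation above the mean of controls blocked by dofetilide plus 5 SD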;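 note: thallium influx through hERG after potassium depolarization seen as dye fluorescence rise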
KCNK3 block: human KCNK3 channel inhibitors, primary screen, CHO cells, FluxOR thallium flux, B-score; AID 602410, 2012; B-score at 10 µM; Potassium channel subfamily K member 3 (Homo sapiens), O14649; FluxOR fluorescence; active compounds read low; hit rate 0.84% among 340,000;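 active = B-score under library mean minus 4 SD, starting fluorescence ratio at most library mean plus 5 SD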;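 note: more negative B-score means stronger inhibition of thallium flux through KCNK3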
Large screens that a line does not name were inactive; ! = not confirmed by another sample. A selection: hits, their analogues and other compounds. The true share with any hit is near 3.8%.

C=CCN(c1ccccc1)S(=O)(=O)c1cccc(C(=O)N(CC)CC(=O)Nc2c(F)cccc2F)c1	none
O=C(c1ccco1)N(CCC(c1ccccc1)c1ccco1)Cc1ccccc1 (stereo not drawn)	KCNK9 block -7.2
Cc1ccc(C)c(NC(=O)CN(C)C(=O)c2ccccc2Cc2ccccc2)c1	Kir21 block -4.3
COc1ccc(C(=O)N/N=C/c2c[nH]c3ccccc23)cc1	none
CC(C)C(NS(=O)(=O)c1cccc2nsnc12)C(=O)Nc1nc2ccc(Cl)cc2s1 (stereo not drawn)	none
CCCCNCC#CCOc1cc(C)ccc1C(C)C	Kir21 block -4.7
Cc1c(C(=O)N2CCN(c3ccccc3)CC2)oc2c(Cl)cccc12	KCNK3 block -9.9 (no result: Kir21 block, KCNQ1 pot, KCNK9 block, KCNQ1 block, hERG protect)
CCOC(=O)C1CCCN(C(=O)c2cc3nc(-c4cccc(OC)c4)cc(C(F)(F)F)n3n2)C1 (stereo not drawn)	none
COc1cnn(Cc2ccccc2)c(=O)c1SCc1ccccc1	Kir21 block -4.7
CCOC(=O)c1c(C)nc(C)c2c(=O)oc3ccccc3c12	none
Cc1nn(-c2ccccc2)c(Cl)c1CN(C(=O)CCl)c1ccc(Cl)cc1	none
O=C(NCCC(c1ccccc1)c1ccccc1)c1cccs1	KCNK9 block -7
Cc1cccc(C)c1NC(=O)CN(C)CC(=O)N(C)CC(=O)Nc1ccccc1Br	none (no result: Kir21 block, KCNQ1 pot, KCNK9 block, KCNQ1 block, hERG protect)
CC1=NN(Cc2ccccc2)C(=O)C1C(c1ccc(Cl)cc1)C(C#N)C#N (stereo not drawn)	Kir21 block -5.5
NC(=O)COC(=O)c1ccccc1Nc1ccc(SC(F)F)cc1	none
Cc1ccc(-n2ncc3c2CCCC3NC(=O)c2csnn2)cc1C (stereo not drawn)	hERG protect 19
CCCCCc1ccc(OCCCC[n+]2ccc(C)cc2)c(CCCCC)c1	Kir21 block -9.1, KCNK9 block -7.2, KCNQ1 block 11
N#CC1=C2SCN(Cc3ccccc3)CN2C(=O)CC1c1cccs1 (stereo not drawn)	none
CN(Cc1ccccc1)C1=CC(=[N+]2CCCCC2)CC(C)(C)C1	KCNQ1 block 6
OC(CNC1Cc2ccccc2C1)COc1ccc(Cl)cc1 (stereo not drawn)	Kir21 block -4.2
CCCCCCC[C@@H](C/C=C/CCC(=O)N(C)C/C(=C/Cl)C/C(=C\C(=O)N1C[C@H](O)CC1=O)OC)OC	none (no result: Kir21 block, KCNQ1 pot, KCNK9 block, KCNQ1 block, hERG protect)
Cc1ccc(S(=O)(=O)c2c(C)cc(C)nc2Oc2cccc(C(F)(F)F)c2)cc1	KCNK9 block -7.3
OC(CNC1CCCc2ccccc21)COc1c(Cl)cccc1Cl (stereo not drawn)	Kir21 block -8.9
Cc1ccc2cc(C)c3nnc(SCC(=O)c4cccs4)n3c2c1C	Kir21 block -5.1
COc1ccccc1CNCC(O)(c1ccc(F)cc1)c1ccc(F)cc1	Kir21 block -5.92
CCOC(=O)c1c(NC(=O)C2C3C=CC(CC3)C2C(=O)O)sc(C)c1C (stereo not drawn)	none
CC1CCc2c(sc(NC(=O)c3ccccc3C(=O)O)c2C#N)C1 (stereo not drawn)	none
CC(C)(C)C1CCc2c(sc(NC(=O)C3CC=CCC3C(=O)O)c2C#N)C1 (stereo not drawn)	hERG protect 14
COCCn1c(C)cc(C(=O)CSc2nc(C)cc(C)c2C#N)c1C	none
O=C(CCCCCCCC(=O)c1ccccc1)c1ccccc1	KCNQ1 block 7
O=C(N/N=C/c1c(Nc2cccc(C(F)(F)F)c2)nc2ccccn2c1=O)c1ccccc1[N+](=O)[O-]	none
COC(=O)c1sccc1NC(=O)CSc1ccccc1NS(=O)(=O)c1ccccc1Cl	KCNK9 block -7.2
COc1ccc(C(=O)N2CCC(C(=O)NC3CC3)CC2)cc1	none
COc1ccc(S(=O)(=O)/C(C#N)=C/Nc2cccc(OC)c2)cc1	none
CCn1c(CC(=O)Nc2ccccc2F)nnc1SCC(=O)Nc1nnc(C)s1	none
O=C(c1ccc(-c2ccccc2Cl)o1)N1CCCCCCC1	none (no result: Kir21 block, KCNQ1 pot, KCNK9 block, KCNQ1 block, hERG protect)
O=S(=O)(NCC(c1ccco1)N1CCN(c2ccccc2F)CC1)c1ccccc1 (stereo not drawn)	KCNK9 block -6.9
COCCNC(=S)N/N=C(\C)c1ccc(Cl)c(Cl)c1Cl	none
Cc1ccc(C(=O)Nc2nc(-c3ccco3)c(-c3ccco3)s2)o1	KCNK3 block -11 (no result: Kir21 block, KCNQ1 pot, KCNK9 block, KCNQ1 block, hERG protect)
O=C(Nc1ccc(Cl)c(NC(=O)c2cccs2)c1)c1ccco1	none
CCOc1ccccc1N1CCN(C(=O)C2=CC=CN3CCS(=O)(=O)N=C23)CC1	none (no result: Kir21 block, KCNQ1 pot, KCNK9 block, KCNQ1 block, hERG protect)
O=C1CSC(=S)N1/N=C/c1cc(Br)ccc1O	hERG protect 7.1 (no result: KCNK3 block)
O=C(NCc1cccc(Cl)c1)C1CCCO1 (stereo not drawn)	none
CCCCCCC[C@@H](C/C=C/CCC(=O)N(C)C/C(=C/Cl)C/C(=C\C(=O)N1CC(OC)=CC1=O)OC)OC	KCNK3 block -8.81 (no result: Kir21 block, KCNQ1 pot, KCNK9 block, KCNQ1 block, hERG protect)
Cc1nn(C(C)C(=O)Nc2sc3c(c2C#N)CCCC3)c(C)c1[N+](=O)[O-] (stereo not drawn)	none
Cc1c([N+](=O)[O-])cc(S(=O)(=O)Nc2ccc(-c3ccc(N4CCCC4)nn3)cc2)cc1[N+](=O)[O-]	none
Cc1c(NC(=O)CN2C(=O)NC(C)(c3ccccc3)C2=O)c(=O)n(-c2ccccc2)n1C (stereo not drawn)	hERG protect 5.8
CCOc1ccc(NC(=O)CN(C)C(=O)c2cn(-c3ccc(F)cc3)nc2-c2cccc(OC)c2)cc1OCC	KCNQ1 block 7
O=C1CSC(c2ccccc2)N1CCc1ccccc1 (stereo not drawn)	Kir21 block -4.25
Cc1cnc(NC(=O)COc2ccc3c(c2)CCC3)s1	none
CS(=O)(=O)N(Cc1ccc(Cl)cc1)c1ccc(C(=O)NCc2ccccn2)cc1	none
Fc1ccc2c(-c3cccc(C(F)(F)F)c3)c(-c3ccccc3)ncc2c1	none (no result: Kir21 block, KCNQ1 pot, KCNK9 block, KCNQ1 block, hERG protect)
CCCCOc1ccc(C(=O)N/N=C/c2ccc(OCCN3CCCCC3)c(OC)c2)cc1	KCNQ1 block 6
Cc1ccc(OCC(=O)N(C)Cc2ccccc2)c([N+](=O)[O-])n1	none
COCCNC(=O)CN1N=C(c2ccc(OC)cc2)CCC1=O	none
COCc1cc(C)nc(SCC(=O)Oc2ccc(Cl)cc2)c1C#N	none
O=C(C[n+]1ccncc1)c1ccccc1	none
CN(C)c1ccc(-c2sc(Nc3ccccc3)n[n+]2-c2ccc(F)cc2)cc1	none
Cc1ccc([N+](=O)[O-])cc1S(=O)(=O)NCCc1c(C)[nH]c2c(C)cccc12	none
O=c1c(O)c(-c2cccs2)oc2ccc(Cl)cc12	KCNQ1 pot 72, hERG protect 35
CCOc1cc(CNCCCN2CCOCC2)cc(Br)c1OCc1ccccc1Cl	Kir21 block -6.3
